Experimental data: ChEMBL document CHEMBL1128705, “[[[(Thienylcarbonyl)alkyl]oxy]phenyl]- and [[[(pyrrylcarbonyl)alkyl]oxy]phenyl]oxazoline derivatives with potent and selective antihuman rhinovirus activity” (J Med Chem, 1995)
Converted amounts (≈) assume the structure as drawn.

Columns and labels:
HeLa [1] = test: In vitro concentration required to achieve 50% protection of HeLa cells from HRV-2 induced cytopathic effect; assay type: functional, cell-based; conditions: Homo sapiens
Outline: (§1)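 HeLa-Ohio cells (20 000/well) are seeded in D-MEM with 2% FCS, 30 mM MgCl2 and 15 µg/mL DEAE-dextran, then grown overnight at 37 °C, 5% CO2, to a subconfluent monolayer. Compound dilutions (from 200× DMSO stocks) are added with HRV at 200–2000 PFU/monolayer, dosed to give full CPE in 72 h. Plates are held at 33 °C and viability is read by MTT. EC50 is the concentration giving 50% protection.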

Human rhinovirus sp. [2] = test: In vitro concentration required to achieve 50% protection of HeLa cells from HRV-14 induced cytopathic effect; assay type: functional, organism-based; outline: as §1
HeLa [3] = test: In vitro concentration required to reduce the viability of mock-infected HeLa cells by 50%; assay type: functional; conditions: Homo sapiens
Outline: (§2)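 Cytotoxicity run alongside the antiviral assay on mock-infected HeLa-Ohio cells. Compounds are taken from 200× DMSO stocks and serially diluted in maintenance medium. Cells are incubated 72 h at 37 °C and viability is read by MTT. CC50 is the concentration that reduces viability by 50%.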

Human rhinovirus sp. [4] = test: In vitro concentration which inhibits 80% of serotypes tested; assay type: functional
Outline: (§3)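 CPE-inhibition MTT assay in HeLa-Ohio cells (30 mM MgCl2, 15 µg/mL DEAE-dextran, 2% FCS), infected at 200–2000 PFU/monolayer and incubated at 33 °C. MIC80 is the concentration inhibiting 80% of the serotypes tested.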

Human rhinovirus sp. [5] = test: Compound concentration which inhibits 80% of serotypes tested, was reported.; assay type: functional; outline: as §3
HeLa [6] = test: Compound concentration required to reduce the viability of mock-infected HeLa cells by 50%, was reported.; assay type: functional; conditions: Homo sapiens; outline: as §2
HeLa [7] = test: In vitro concentration required to reduce the viability of mock-infected HeLa cells by 50%, was reported.; assay type: functional; conditions: Homo sapiens; outline: as §2

EC50 (HeLa [1]) [µM]	EC50 (Human rhinovirus sp. [2]) [µM]	MIC80 (Human rhinovirus sp. [4]) [µM]	MIC80 (Human rhinovirus sp. [5]) [µM]	SMILES	CC50 (HeLa [3]) [µM]	CC50 (HeLa [6]) [µM]	CC50 (HeLa [7]) [µM]
0.91	2.42			CCOC(=O)c1ccc(OCCCCC(=O)c2ccc(C)o2)cc1	65		
0.08	0.54	2.18 (≈ 0.8 µg/mL)		CCOC(=O)c1ccc(OCCCCC(=O)c2ccc(Cl)s2)cc1	273		
> 30.9	> 30.9		> 30.9	Cn1cc(C(=O)CCCCOc2ccc(C(=O)O)cc2)cc1C=O		> 303	
3.2	8.01	> 32		O=C(CCCCOc1ccc(C2=NCCO2)cc1)c1ccc[nH]1	> 320		
2.57	2.85	21.4 (≈ 7.5 µg/mL)		Clc1ccc(CCCCCOc2ccc(C3=NCCO3)cc2)s1	71		
0.81	0.13	> 27.1		O=C(CCCCOc1ccc(C2=NCCO2)cc1)c1ccc(Cl)s1	> 271		
1.43	> 31.9	15.9 (≈ 4.75 µg/mL)		c1ccn(CCCCCOc2ccc(C3=NCCO3)cc2)c1	159		
> 31.4	> 31.4	> 31.4		Cc1csc(C(=O)CCCCOc2ccc(C(=O)O)cc2)c1	> 314		
1.17	18.9	> 29		CCOC(=O)c1ccc(OCCCCC(=O)c2cc(C)[nH]c2C)cc1	204		
> 31.4	> 31.4	> 31.4		Cc1ccc(C(=O)CCCCOc2ccc(C(=O)O)cc2)s1	> 314		
1.31	0.14	9.04 (≈ 3.1 µg/mL)		Cc1ccc(C(=O)CCCCOc2ccc(C3=NCCO3)cc2)s1	146		
10.6	> 30.1	> 30.1		CCOC(=O)c1ccc(OCCCC(=O)c2ccc(C)s2)cc1	> 301		
2.58	11.5	> 30.4		Cc1ccc(CCCCCOc2ccc(C3=NCCO3)cc2)s1	> 303		
> 28.2	11.3	> 28.2		Cc1cc(C(=O)CCCCOc2ccc(C3=NCCO3)cc2)c(C)n1C	141		
> 31.4	> 31.4	> 31.4		Cc1ccsc1C(=O)CCCCOc1ccc(C(=O)O)cc1	> 314		
15.2	22.7	> 30.3		Cc1ccc(C(=O)CCCOc2ccc(C3=NCCO3)cc2)s1			
> 30.6	> 30.6	> 30.6		Cc1ccc(C(=O)CCCCOc2ccc(C(=O)NCCO)cc2)o1	> 305		

EC50 (HeLa [1]) [µM]	EC50 (Human rhinovirus sp. [2]) [µM]	MIC80 (Human rhinovirus sp. [4]) [µM]	MIC80 (Human rhinovirus sp. [5]) [µM]	SMILES	CC50 (HeLa [3]) [µM]	CC50 (HeLa [6]) [µM]	CC50 (HeLa [7]) [µM]
2.91	0.87	14.6 (≈ 5.01 µg/mL)		Cc1csc(C(=O)CCCCOc2ccc(C3=NCCO3)cc2)c1	73		
2.89	5.78			CCOC(=O)c1ccc(OCCCCC(=O)c2cc(C)cs2)cc1	> 289		
> 29.4	> 29.4	> 29.4		Cc1cc(C(=O)CCCCOc2ccc(C3=NCCO3)cc2)c(C)[nH]1	205		
1.59	7.16	14.3 (≈ 4.76 µg/mL)		CCOC(=O)c1ccc(OCCCCCc2ccc(C)s2)cc1	301		
11	13.3	19.5 (≈ 6.14 µg/mL)		CCOC(=O)c1ccc(OCCCCC(=O)c2cc[nH]c2)cc1	> 317		
1.84	9.15	18.3 (≈ 6.45 µg/mL)		CCOC(=O)c1ccc(OCCCCCc2ccc(Cl)s2)cc1	> 284		
2.28	16.8	> 28		CCOC(=O)c1ccc(OCCCCC(=O)c2cc(C)n(C)c2C)cc1	56		
0.06	0.29	2.31 (≈ 0.8 µg/mL)		CCOC(=O)c1ccc(OCCCCC(=O)c2ccc(C)s2)cc1	> 289		
> 33.1	> 33.1	> 33.1		c1cc(C2=NCCO2)ccc1OCCCCCN1CCCC1	165		
> 30.7	3.68	> 30.7		Cn1cccc1C(=O)CCCCOc1ccc(C2=NCCO2)cc1			> 306
> 29.5	> 29.5	> 29.5		O=C(O)c1ccc(OCCCCC(=O)c2ccc(Cl)s2)cc1	> 295		
0.67	1.96		8.4 (≈ 3 µg/mL)	CCOC(=O)c1ccc(OCCCCC(=O)c2cc(C=O)n(C)c2)cc1		56	
29.2	1.46	> 29.1		Cc1ccsc1C(=O)CCCCOc1ccc(C2=NCCO2)cc1	291		
> 32	> 32	> 32		O=C(CCCCOc1ccc(C2=NCCO2)cc1)c1cc[nH]c1	> 320		
6.94	> 28.9	20.8 (≈ 7.21 µg/mL)		CCOC(=O)c1ccc(OCCCCC(=O)c2sccc2C)cc1	202		
> 28.2	> 28.2		> 28.2	Cn1cc(C(=O)CCCCOc2ccc(C3=NCCO3)cc2)cc1C=O		> 282	
2.35	1.76		3.51 (≈ 1.2 µg/mL)	Cc1cc(CCCCCCCOc2ccc(C3=NCCO3)cc2)on1 [DISOXARIL]		37	
